Calls of active or inactive are those of the source.
What was measured:
Bacteria [1] = assay: Inhibition of recombinant bacterial IMP1 expressed in Escherichia coli BL21 (DE3) cells using FC4-FC5 as substrate assessed as residual activity at 100 uM by fluorescence-based assay
In short: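 IMP-1 was incubated with inhibitor for 10 min before substrate was added. Residual activity was calculated from the initial rate of FC5 hydrolysis.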

Bacteria [2] = assay: Inhibition of recombinant full-length bacterial His6-tagged VIM2 (27 to 266 residues) expressed in Escherichia coli BL21 (DE3) cells using FC4-FC5 as substrate assessed as residual activity at 100 uM by fluorescence-based assay
[3] = molecular target: Beta-lactamase TEM (Bacteria) (UniProt P62593); assay: Inhibition of recombinant N-terminal His-tagged Escherichia coli TEM1 (24 to 286 residues) expressed in Escherichia coli BL21(DE3) at 200 uM using FC5 as substrate
[4] = molecular target: Beta-lactamase CTX-M (Escherichia coli) (UniProt Q9EXV5); assay: Inhibition of recombinant Escherichia coli EO516 N-terminal His6-tagged CTX-M using FC5 as substrate at 200 uM preincubated at 10 to 300 mins followed by substrate addition
[5] = molecular target: Beta-lactamase (Escherichia coli K-12) (UniProt P00811); assay: Inhibition of recombinant Escherichia coli AmpC at 200 uM using FC5 as substrate preincubated at 10 to 300 mins followed by substrate addition
[6] = molecular target: Beta-lactamase OXA-10 (Pseudomonas aeruginosa) (UniProt P14489); assay: Inhibition of recombinant Pseudomonas aeruginosa OXA-10 at 200 uM using FC5 as substrate
Bacteria [7] = assay: Inhibition of recombinant full-length bacterial His6-tagged SPM1 (29 to 276 residues) expressed in Escherichia coli BL21 (DE3) cells at 100 uM using FC4-FC5 as substrate by fluorescence-based assay
Bacteria [8] = assay: Inhibition of recombinant bacterial IMP1 expressed in Escherichia coli BL21 (DE3) cells at 100 uM using FC4-FC5 as substrate by fluorescence-based assay
[9] = molecular target: T1, Metallo-beta-lactamase type 2 (Bacillus cereus) (UniProt P04190); assay: Inhibition of recombinant bacterial BC2 expressed in Escherichia coli BL21 (DE3) cells at 100 uM using FC4-FC5 as substrate by fluorescence-based assay
T1 sequence (whole entry): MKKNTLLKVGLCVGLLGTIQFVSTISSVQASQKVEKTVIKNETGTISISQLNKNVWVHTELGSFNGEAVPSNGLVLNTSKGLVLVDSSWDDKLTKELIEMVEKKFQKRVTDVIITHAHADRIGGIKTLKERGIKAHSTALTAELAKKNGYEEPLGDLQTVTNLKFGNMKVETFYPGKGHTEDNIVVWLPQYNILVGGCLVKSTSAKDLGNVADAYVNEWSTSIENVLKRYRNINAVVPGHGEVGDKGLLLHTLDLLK

Bacteria [10] = assay: Inhibition of recombinant full-length bacterial His6-tagged VIM2 (27 to 266 residues) expressed in Escherichia coli BL21 (DE3) cells at 100 uM using FC4-FC5 as substrate by fluorescence-based assay
Bacteria [11] = assay: Inhibition of recombinant bacterial NDM1 expressed in Escherichia coli BL21 (DE3) cells at 100 uM using FC5 as fluorogenic reporter substrate preincubated at 10 to 300 mins followed by substrate addition
[12] = molecular target: Metallo-beta-lactamase type 2 (Aeromonas hydrophila) (UniProt P26918); assay: Inhibition of Aeromonas hydrophila CphA at 100 uM using fluorogenic cephalosporin as substrate
[13] = molecular target: Beta-lactamase TEM (Bacteria) (UniProt P62593); assay: Inhibition of recombinant N-terminal His-tagged Escherichia coli TEM1 (24 to 286 residues) expressed in Escherichia coli BL21(DE3) using FC5 as substrate assessed as residual activity at 200 uM
[14] = molecular target: Beta-lactamase (Escherichia coli K-12) (UniProt P00811); assay: Inhibition of recombinant Escherichia coli AmpC assessed as residual activity at 200 uM using FC5 as substrate preincubated at 10 to 300 mins followed by substrate addition
[15] = molecular target: Beta-lactamase OXA-10 (Pseudomonas aeruginosa) (UniProt P14489); assay: Inhibition of recombinant Pseudomonas aeruginosa OXA-10 using FC5 as substrate assessed as residual activity at 200 uM

Sequence of Beta-lactamase OXA-10 (Pseudomonas aeruginosa) (P14489 whole entry, the tested form may be a part): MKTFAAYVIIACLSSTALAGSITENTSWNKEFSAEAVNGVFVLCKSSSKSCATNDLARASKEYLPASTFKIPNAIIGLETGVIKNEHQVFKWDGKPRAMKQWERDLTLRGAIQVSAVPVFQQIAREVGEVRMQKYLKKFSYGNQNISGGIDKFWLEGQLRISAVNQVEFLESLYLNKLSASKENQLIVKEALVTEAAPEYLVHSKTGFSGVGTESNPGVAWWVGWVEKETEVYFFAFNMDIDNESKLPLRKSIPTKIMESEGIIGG
Sequence of Beta-lactamase (Escherichia coli K-12) (P00811 whole entry): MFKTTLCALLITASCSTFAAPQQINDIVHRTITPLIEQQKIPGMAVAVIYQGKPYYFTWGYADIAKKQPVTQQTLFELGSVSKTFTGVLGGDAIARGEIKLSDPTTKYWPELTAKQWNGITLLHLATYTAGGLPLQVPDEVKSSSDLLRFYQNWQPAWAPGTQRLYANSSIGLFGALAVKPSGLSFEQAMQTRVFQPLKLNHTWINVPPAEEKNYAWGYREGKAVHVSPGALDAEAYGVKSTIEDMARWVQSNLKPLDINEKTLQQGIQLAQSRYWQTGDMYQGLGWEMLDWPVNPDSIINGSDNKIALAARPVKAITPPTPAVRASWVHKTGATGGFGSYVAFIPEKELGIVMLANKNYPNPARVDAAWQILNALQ
Sequence of Beta-lactamase TEM (Bacteria) (P62593 whole entry, the tested form may be a part): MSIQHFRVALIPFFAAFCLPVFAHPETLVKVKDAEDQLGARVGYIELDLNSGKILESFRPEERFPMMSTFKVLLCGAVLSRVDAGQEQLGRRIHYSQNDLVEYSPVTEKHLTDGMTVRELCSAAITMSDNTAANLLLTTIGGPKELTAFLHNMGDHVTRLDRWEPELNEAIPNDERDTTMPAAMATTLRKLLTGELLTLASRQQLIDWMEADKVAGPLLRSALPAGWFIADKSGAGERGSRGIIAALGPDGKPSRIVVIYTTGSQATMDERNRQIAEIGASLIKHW
Sequence of Metallo-beta-lactamase type 2 (Aeromonas hydrophila) (P26918 whole entry, the tested form may be a part): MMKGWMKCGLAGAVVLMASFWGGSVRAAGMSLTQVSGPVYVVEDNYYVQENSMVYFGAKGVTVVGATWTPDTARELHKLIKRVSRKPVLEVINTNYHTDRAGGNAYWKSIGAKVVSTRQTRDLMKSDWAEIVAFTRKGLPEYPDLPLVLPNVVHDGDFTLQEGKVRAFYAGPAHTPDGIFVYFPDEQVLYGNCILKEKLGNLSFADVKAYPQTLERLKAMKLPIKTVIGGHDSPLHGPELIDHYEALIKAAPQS

inhibition [3] | inhibition [4] | inhibition [5] | inhibition [6] | SMILES | Activity (Bacteria [1]) [%] | Activity (Bacteria [2]) [%] | other results
inactive | inactive | inactive | inactive | CC1=N/C(=C\c2ccc(F)cc2)C(=O)O1 | 100 | 100 | –
inactive | inactive | inactive | inactive | O=C(O)CN1C(=O)/C(=C/c2ccccc2Br)SC1=S | – | – | –
inactive | inactive | inactive | inactive | O=C(O)/C(O)=C/c1ccc(F)cc1 | 100 | 100 | –

The next lines start with the compound.

SMILES | inhibition [3] | inhibition [4] | inhibition [5] | inhibition [6] | Activity (Bacteria [1]) [%] | Activity (Bacteria [2]) [%] | other results
O=C(O)C(O)c1ccccc1 (stereo unspecified) | – | – | – | – | – | – | inhibition (Bacteria [7]): inactive; inhibition (Bacteria [8]): inactive; inhibition [9]: inactive; inhibition (Bacteria [10]): inactive; inhibition (Bacteria [11]): inactive; inhibition [12]: inactive
O=P(O)(O)C(S)c1ccc(Br)cc1F (stereo unspecified) | inactive | inactive | inactive | inactive | 100 | 100 | –
O=C(O)C(O)Cc1ccccc1 (stereo unspecified) | – | – | – | – | – | – | inhibition (Bacteria [7]): inactive; inhibition (Bacteria [8]): inactive; inhibition [9]: inactive; inhibition (Bacteria [10]): inactive; inhibition (Bacteria [11]): inactive; inhibition [12]: inactive
O=P(O)(O)C(O)c1ccc(Br)cc1F (stereo unspecified) | inactive | inactive | inactive | inactive | 100 | 100 | –
O=C(O)/C(S)=C/c1c2ccccc2cc2ccccc12 | – | – | – | – | – | – | Activity [13]: 40%
CN1CCN(NC(=O)CN2C(=O)/C(=C/c3c4ccccc4cc4ccccc34)SC2=S)CC1 | – | – | – | – | – | – | Activity [14]: 1%; Activity [15]: 41%
O=C(O)/C(S)=C/c1ccc(Br)cc1 | inactive | inactive | inactive | inactive | – | – | –
COc1ccc(/C=C(\S)C(=O)O)cc1 | inactive | inactive | inactive | inactive | – | – | –

From ChEMBL document CHEMBL4118127, “Structure activity relationship studies on rhodanines and derived enethiol inhibitors of metallo-β-lactamases” (Bioorg Med Chem, 2018)
